Measured values taken from ChEMBL document CHEMBL2321832, “A Fluorescent Styrylquinoline with Combined Therapeutic and Diagnostic Activities against Alzheimer's and Prion Diseases” (ACS Med Chem Lett, 2013).
Calls of active or inactive are those of the source. The rule behind the calls is not given here.

Assays:
[1] = Cytotoxicity against mouse ScGT1 cells assessed as cell viability at EC50 concentration after 5 days by fluorescence plate reader analysis; format: cell-based; details: read-out: Activity
ScGT1 [2] = assay: Antiprion activity against scrapie prion protein (unknown origin) infected in mouse ScGT1 cells assessed as decrease in PrPSc accumulation after 5 days measured following PK digestion by Western blot analysis; format: cell-based
[3] = Antiprion activity against scrapie prion protein (unknown origin) infected in mouse ScGT1 cells assessed as inhibition of PrPSc replication by ELISA; format: cell-based
[4] = Cytotoxicity against mouse ScGT1 cells assessed as cell viability at 1 uM after 5 days by fluorescence plate reader analysis; format: cell-based; details: read-out: Activity
[5] = Permeability of the compound assessed as diffusion from donor plate through porcine brain lipid membrane into acceptor plate at pH 7.4 by PAMPA method; format: ADME; details: pig, read-out: permeability
Summary of the method: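 PAMPA permeability (Pe) reported as mean ± SD of two experiments. CNS+ assigned when Pe > 3.74 × 10⁻⁶ cm s⁻¹; CNS+/− when Pe lies between 3.74 × 10⁻⁶ and 1.50 × 10⁻⁶ cm s⁻¹.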

[6] = target: Amyloid-beta precursor protein (Homo sapiens) (UniProt P05067); assay: Inhibition of amyloid beta (1 to 42) (unknown origin) fibril formation at 1:1 compound to amyloid beta ratio after 24 hrs by Thioflavin T-based fluorometric assay
Sequence of Amyloid-beta precursor protein (Homo sapiens) (P05067 whole entry): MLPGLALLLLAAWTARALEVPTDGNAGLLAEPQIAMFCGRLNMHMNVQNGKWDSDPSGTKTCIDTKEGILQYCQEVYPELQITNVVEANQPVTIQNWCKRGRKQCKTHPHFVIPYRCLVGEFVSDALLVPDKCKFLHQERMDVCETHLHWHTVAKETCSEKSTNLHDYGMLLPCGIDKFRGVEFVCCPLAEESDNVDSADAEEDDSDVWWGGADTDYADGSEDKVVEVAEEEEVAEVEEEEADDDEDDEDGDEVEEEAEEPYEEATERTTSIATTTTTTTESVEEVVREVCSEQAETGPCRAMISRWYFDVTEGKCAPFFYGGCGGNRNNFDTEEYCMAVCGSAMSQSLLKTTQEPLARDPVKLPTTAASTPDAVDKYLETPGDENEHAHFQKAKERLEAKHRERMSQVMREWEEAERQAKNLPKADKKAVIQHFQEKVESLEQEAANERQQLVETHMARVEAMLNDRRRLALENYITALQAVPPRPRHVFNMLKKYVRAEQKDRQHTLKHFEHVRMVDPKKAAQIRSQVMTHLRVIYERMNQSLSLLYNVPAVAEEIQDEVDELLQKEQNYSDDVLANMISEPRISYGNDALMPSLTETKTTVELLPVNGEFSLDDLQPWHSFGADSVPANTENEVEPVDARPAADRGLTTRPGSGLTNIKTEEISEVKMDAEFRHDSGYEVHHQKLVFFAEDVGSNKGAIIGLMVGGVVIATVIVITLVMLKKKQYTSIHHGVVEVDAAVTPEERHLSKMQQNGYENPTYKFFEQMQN

[7] = target: Major prion protein (Mus musculus) (UniProt P04925); assay: Inhibition of mouse PrP (23-230) fibril formation assessed as extension of lag phase at 50 uM by amyloid seeding assay
Sequence of Major prion protein (Mus musculus) (P04925 whole entry): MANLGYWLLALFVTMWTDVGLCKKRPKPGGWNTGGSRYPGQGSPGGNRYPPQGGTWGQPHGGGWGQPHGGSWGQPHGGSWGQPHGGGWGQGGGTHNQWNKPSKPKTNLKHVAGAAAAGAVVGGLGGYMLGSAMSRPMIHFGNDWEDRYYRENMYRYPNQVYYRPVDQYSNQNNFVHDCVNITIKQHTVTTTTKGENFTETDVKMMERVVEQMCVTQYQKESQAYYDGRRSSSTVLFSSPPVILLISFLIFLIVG

[8] = target: Amyloid-beta precursor protein (Homo sapiens) (UniProt P05067); assay: Binding affinity to amyloid beta (1 to 42) (unknown origin) at 0.5 uM by fluorescence analysis
[9] = target: Amyloid-beta precursor protein (Homo sapiens) (UniProt P05067); assay: Binding affinity to pre-aggregated amyloid beta (1 to 42) (unknown origin) assessed as hyperchromic effect at 5 uM by fluorescence analysis
Summary of the method: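 Emission spectra of compound (5 μM) recorded in 10 mM phosphate buffer, pH 7.4, with and without aggregated Aβ42 (3 μM).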

[10] = target: Amyloid-beta precursor protein (Homo sapiens) (UniProt P05067); assay: Displacement of Thioflavin-T from pre-aggregated amyloid beta (1 to 42) (unknown origin) at >25 nM by fluorometric assay
[11] = Cytotoxicity against mouse ScGT1 cells assessed as cell viability at 10 uM after 5 days by fluorescence plate reader analysis; format: cell-based; details: read-out: Activity
ScGT1 [12] = assay: Binding affinity to scrapie prion protein (unknown origin) aggregate in mouse ScGT1 cells at 0.84 mM measured following denaturation with 6 M guanidinium chloride by fluorescence microscopy; format: cell-based
Summary of the method: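 Cells denatured with 6 M guanidinium chloride, then stained with 3·HCl at 0.84 mM (0.025%). Uninfected GT1 cells, with or without denaturation, serve as control. Imaged by fluorescence microscopy with FITC and ThS filter sets, nuclei counterstained with DAPI. Pattern compared with 0.025% Thioflavin S staining. A second line, ScN2a, was also used.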

ScGT1 [13] = assay: Binding affinity to PK-resistant scrapie prion protein (unknown origin) aggregate in mouse ScGT1 cells at 0.25 mM measured following PK digestion by fluorescence microscopy; format: cell-based
Summary of the method: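 ScGT1 cells stained with 3·HCl at 0.25 mM after a proteinase K digestion step that removes PK-sensitive PrP^C. Uninfected GT1 cells processed the same way serve as control. Imaged by fluorescence microscopy, mainly with the FITC filter set and confirmed with the ThS filter set.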

[14] = target: Amyloid-beta precursor protein (Homo sapiens) (UniProt P05067); assay: Binding affinity to pre-aggregated amyloid beta (1 to 42) (unknown origin) at 25 nM by Thioflavin T-based fluorometric assay

Compound: COc1ccc2nc(/C=C/c3ccccc3)ccc2c1
- viability at 120 h [1]: 74.9%
- inhibition (ScGT1 [2]): Dose-dependent effect
- EC50 [3]: 700 nM
- viability at 120 h, 1 µM [4]: 60%
- Papp [5]: 8.5 ×10⁻⁶ cm/s
- inhibition [6]: inactive
- TIME [7]: > 70 h

Compound: COc1cc(/C=C/C(=O)CC(=O)/C=C/c2ccc(O)c(OC)c2)ccc1O
- inhibition ([6]; concentration not given here): 73%

Compound: O=C(CN1CCCC1)Nc1ccc(Cc2ccc(NC(=O)CN3CCCC3)cc2)cc1
- viability at 120 h [1]: 93.4%
- inhibition (ScGT1 [2]): Dose-dependent effect
- EC50 [3]: 1500 nM

Compound: Cc1ccc2nc(/C=C/c3ccccc3)ccc2c1
- viability at 120 h [1]: 90.5%
- inhibition (ScGT1 [2]): Dose-dependent effect
- EC50 [3]: 500 nM
- viability at 120 h, 1 µM [4]: > 90%
- Papp [5]: 3 ×10⁻⁶ cm/s
- inhibition [6]: inactive
- TIME [7]: > 70 h

Compound: CCN(CC)CCCC(C)Nc1c2ccc(Cl)cc2nc2ccc(OC)cc12 (centres undefined) [QUINACRINE]
- viability at 120 h [1]: 100%
- EC50 [3]: 400 nM

Compound: Cc1ccc2nc(/C=C/c3ccc(N)cc3)ccc2c1
- viability at 120 h [1]: 94.6%
- inhibition (ScGT1 [2]): Dose-dependent effect
- EC50 [3]: 500 nM
- Activity [8]: Active
- Activity [9]: Active
- Activity [10]: Active
- viability at 120 h, 10 µM [11]: 60%
- Activity (ScGT1 [12]): Active
- Activity (ScGT1 [13]): Active
- viability at 120 h, 1 µM [4]: > 90%
- Papp [5]: 23.1 ×10⁻⁶ cm/s
- inhibition ([6]; concentration not given here): 42.4%
- TIME [7]: > 70 h
- Activity [14]: Active
